Assay results taken from ChEMBL document CHEMBL4024803, “New Steroidal 4-Aminoquinolines Antagonize Botulinum Neurotoxin Serotype A in Mouse Embryonic Stem Cell Derived Motor Neurons in Postintoxication Model” (J Med Chem, 2018).

Assays:
[1] = molecular target: Botulinum neurotoxin type A (Clostridium botulinum) (UniProt P0DPI0); experiment: Inhibition of Clostridium botulinum BoNT/A holotoxin-mediated SNAP-25 cleavage in mouse HBG3 cell-derived motor neurons preincubated for 30 mins followed by intoxication measured after 4 hrs by Western blot method
[2] = molecular target: Botulinum neurotoxin type A (Clostridium botulinum) (UniProt P0DPI0); experiment: (§1) Inhibition of Clostridium botulinum BoNT/A light chain using P39 as substrate preincubated for 10 mins followed by substrate addition measured after 10 mins by HPLC method
[3] = molecular target: Botulinum neurotoxin type A (Clostridium botulinum, UniProt P0DPI0); experiment: as §1
[4] = molecular target: Botulinum neurotoxin type A (Clostridium botulinum) (UniProt P0DPI0); experiment: Inhibition of Clostridium botulinum BoNT/A light chain at 20 uM using P39 as substrate preincubated for 10 mins followed by substrate addition measured after 10 mins by HPLC method relative to control
Summary of the method: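 Purified BoNT/A light chain (20 nM) with 0.2 mg/mL BSA in 50 mM HEPES pH 7.4, preincubated with compound for 10 min at room temperature. Cleavage fragments were separated by reversed-phase HPLC (214/280 nm). Percent inhibition was taken from fragment peak areas with vs without compound. Mean of three experiments.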

[5] = molecular target: Botulinum neurotoxin type A (Clostridium botulinum) (UniProt P0DPI0); experiment: Inhibition of Clostridium botulinum BoNT/A holotoxin-mediated SNAP-25 cleavage in mouse HBG3 cell-derived motor neurons assessed as full length of SNAP-25 at 10 uM preincubated for 30 mins followed by intoxication measured after 4 hrs by Western blot method relative to control; design: scale not given: the % may be the effect or the level left
[6] = Distribution co-efficient, log D of the compound at pH 1 by reversed-phase thin-layer chromatographic method; type: physicochemical; conditions: buffer
Summary of the method: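 Reversed-phase thin-layer chromatography at pH 1, mobile phase MeOH/HCl (70/30).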

[7] = molecular target: Botulinum neurotoxin type A (Clostridium botulinum) (UniProt P0DPI0); experiment: Inhibition of Clostridium botulinum BoNT/A holotoxin-mediated SNAP-25 cleavage in mouse HBG3 cell-derived motor neurons assessed as full length of SNAP-25 at 20 uM preincubated for 30 mins followed by intoxication measured after 4 hrs by Western blot method relative to control; design: scale not given: the % may be the effect or the level left
[8] = Distribution co-efficient, log D of the compound at pH 10 by reversed-phase thin-layer chromatographic method; type: physicochemical; conditions: buffer
Summary of the method: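 Reversed-phase thin-layer chromatography at pH 10, mobile phase acetone/NH3/H2O (85/5/10).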

[9] = molecular target: Botulinum neurotoxin type A (Clostridium botulinum) (UniProt P0DPI0); experiment: Inhibition of Clostridium botulinum BoNT/A holotoxin-mediated SNAP-25 cleavage in mouse HBG3 cell-derived motor neurons assessed as full length of SNAP-25 at 20 uM treated at 30 mins post intoxication by Western blot method relative to control; design: scale not given: the % may be the effect or the level left
[10] = molecular target: Botulinum neurotoxin type A (Clostridium botulinum) (UniProt P0DPI0); experiment: Inhibition of Clostridium botulinum BoNT/A holotoxin-mediated SNAP-25 cleavage in mouse HBG3 cell-derived motor neurons assessed as full length of SNAP-25 at 20 uM treated at 60 mins post intoxication by Western blot method relative to control; design: scale not given: the % may be the effect or the level left

N#Cc1ccc(-c2ccc(-c3cccc(CNCCCCCCNc4ccnc5ccccc45)c3)s2)cc1
inhibition [1]: Dose-dependent effect | inhibition [2]: Dose-dependent effect | IC50 [3]: 8.7 µM | inhibition [4]: 68% | Activity [5]: 46% | chromatographic logD [6]: 3.08 | Activity [7]: 71%

CC(CCNCC12CC3CC(CC(C3)C1)C2)Nc1c(F)cnc2cc(Cl)ccc12 (stereo unspecified)
inhibition [1]: Dose-dependent effect | chromatographic logD [8]: 3.24 | inhibition [4]: 15% | Activity [5]: 31% | Activity [7]: 35%

CC(CCNCC12CC3CC(CC(C3)C1)C2)Nc1c(F)cnc2ccccc12 (stereo unspecified)
inhibition [1]: Dose-dependent effect | chromatographic logD [8]: 3.09 | Activity [5]: 24% | Activity [7]: 23%

CC(CCNCCC12CC3CC(CC(C3)C1)C2)Nc1c(F)cnc2ccccc12 (stereo unspecified)
inhibition [1]: Dose-dependent effect | chromatographic logD [8]: 4.13 | Activity [5]: 30% | Activity [7]: 32%

CN(CCCNc1ccnc2ccccc12)CCC12CC3CC(CC(C3)C1)C2
inhibition [4]: 31%

N#Cc1ccc(-c2ccc(-c3ccc(CNCCCCCCNc4ccnc5cc(Cl)ccc45)cc3)s2)cc1
inhibition [4]: 30%

CC(=O)O[C@H]1C[C@H]2[C@@H]([C@H](OC(C)=O)C[C@@H]3C[C@H](NCCCCCCNc4ccnc5cc(Cl)ccc45)CC[C@@]32C)[C@@H]2CC[C@H]([C@H](C)CCCNCCCCCCNc3ccnc4cc(Cl)ccc34)[C@@]12C
inhibition [1]: Dose-dependent effect | inhibition [2]: Dose-dependent effect | IC50 [3]: 12.4 µM | Activity [9]: 36% | Activity [10]: 20% | inhibition [4]: 90% | Activity [5]: 70% | Activity [7]: 84%

CC(CCCNCc1ccc(-c2csc3ccc(C#N)cc23)cc1)Nc1ccnc2ccccc12 (stereo unspecified)
inhibition [1]: Dose-dependent effect | inhibition [2]: Dose-dependent effect | IC50 [3]: 10.2 µM | chromatographic logD [8]: 3.67 | inhibition [4]: 61% | Activity [5]: 34% | Activity [7]: 53%

CC(=O)O[C@H]1C[C@H]2[C@@H]([C@H](OC(C)=O)C[C@@H]3C[C@H](N)CC[C@@]32C)[C@@H]2CC[C@H]([C@H](C)CCCN(C)CCCCNc3ccnc4ccccc34)[C@@]12C
inhibition [1]: Dose-dependent effect | inhibition [2]: Dose-dependent effect | IC50 [3]: 1.5 µM | inhibition [4]: 52% | Activity [5]: 70% | chromatographic logD [6]: 2.11 | Activity [7]: 69%

CN(CCCCCCNc1ccnc2ccccc12)Cc1ccc(-c2ccc(-c3ccc(C#N)cc3)s2)cc1
inhibition [4]: 55%

CN(CCCCNc1ccnc2ccccc12)Cc1ccc(-c2csc3ccc(F)cc23)cc1
inhibition [1]: Dose-dependent effect | chromatographic logD [8]: 3.98 | inhibition [4]: 46% | Activity [5]: 44% | Activity [7]: 55%

CN(CCCNc1ccnc2cc(Cl)ccc12)CC12CC3CC(CC(C3)C1)C2
inhibition [1]: Dose-dependent effect | inhibition [2]: Dose-dependent effect | IC50 [3]: 8.8 µM | Activity [9]: 46% | Activity [10]: 39% | chromatographic logD [8]: 3.24 | inhibition [4]: 71% | Activity [5]: 51% | Activity [7]: 56%

C#Cc1ccc(-c2ccc(-c3ccc(CNCCNc4ccnc5cc(Cl)ccc45)cc3)s2)cc1
inhibition [4]: 19%

CC(=O)O[C@H]1C[C@H]2[C@@H]([C@H](OC(C)=O)C[C@@H]3C[C@H](N)CC[C@@]32C)[C@@H]2CC[C@H]([C@H](C)CCCNC(C)CCCNc3ccnc4ccccc34)[C@@]12C (mixture of isomers)
inhibition [1]: Dose-dependent effect | inhibition [2]: Dose-dependent effect | IC50 [3]: 3 µM | Activity [9]: 50% | Activity [10]: 22% | inhibition [4]: 75% | Activity [5]: 86% | chromatographic logD [6]: 2.21 | Activity [7]: 87%

CC(CCNc1ccnc2cc(Cl)ccc12)NCC12CC3CC(CC(C3)C1)C2 (stereo unspecified)
inhibition [1]: Dose-dependent effect | inhibition [2]: Dose-dependent effect | IC50 [3]: 2.7 µM | chromatographic logD [8]: 3.4 | inhibition [4]: 65% | Activity [5]: 29% | Activity [7]: 30%

CC(=O)O[C@H]1C[C@H]2[C@@H]([C@H](OC(C)=O)C[C@@H]3C[C@H](N)CC[C@@]32C)[C@@H]2CC[C@H]([C@H](C)CCCN(C)CCCC(C)Nc3ccnc4ccccc34)[C@@]12C (mixture of isomers)
inhibition [1]: Dose-dependent effect | inhibition [2]: Dose-dependent effect | IC50 [3]: 0.7 µM | inhibition [4]: 85% | Activity [5]: 20% | chromatographic logD [6]: 2.38 | Activity [7]: 41%

CC(CCNCCC12CC3CC(CC(C3)C1)C2)Nc1ccnc2ccccc12 (stereo unspecified)
inhibition [4]: 42%

N#Cc1ccc2c(-c3ccc(CNCCCCNc4ccnc5ccccc45)cc3)csc2c1
inhibition [4]: 23%

CC(CCNCCC12CC3CC(CC(C3)C1)C2)Nc1c(F)cnc2cc(Cl)ccc12 (stereo unspecified)
inhibition [1]: Dose-dependent effect | chromatographic logD [8]: 4.33 | inhibition [4]: 2% | Activity [5]: 30% | Activity [7]: 29%

N#Cc1ccc(-c2ccc(-c3ccc(CNCCNc4ccnc5cc(Cl)ccc45)cc3)s2)cc1
inhibition [4]: 36%

Fc1ccc2scc(-c3ccc(CNCCCCCCNc4ccnc5ccccc45)cc3)c2c1
inhibition [4]: 56%

Fc1ccc2scc(-c3ccc(CNCCCCNc4ccnc5ccccc45)cc3)c2c1
inhibition [4]: 34%

N#Cc1ccc(-c2ccc(-c3ccc(CNCCCCNc4ccnc5ccccc45)cc3)s2)cc1
inhibition [1]: Dose-dependent effect | inhibition [2]: Dose-dependent effect | IC50 [3]: 9.3 µM | inhibition [4]: 67% | Activity [5]: 18% | chromatographic logD [6]: 2.93 | Activity [7]: 39%

CC(CCCNCc1ccc(-c2csc3ccc(F)cc23)cc1)Nc1ccnc2ccccc12 (stereo unspecified)
inhibition [1]: Dose-dependent effect | inhibition [2]: Dose-dependent effect | IC50 [3]: 8.8 µM | chromatographic logD [8]: 3.98 | inhibition [4]: 69% | Activity [5]: 62% | Activity [7]: 62%

CC(=O)O[C@H]1C[C@H]2[C@@H]([C@H](OC(C)=O)C[C@@H]3C[C@H](N)CC[C@@]32C)[C@@H]2CC[C@H]([C@H](C)CCCNCCCC(C)Nc3ccnc4ccccc34)[C@@]12C (mixture of isomers)
inhibition [1]: Dose-dependent effect | inhibition [2]: Dose-dependent effect | IC50 [3]: 2.7 µM | Activity [9]: 38% | Activity [10]: 22% | inhibition [4]: 71% | Activity [5]: 67% | chromatographic logD [6]: 2.28 | Activity [7]: 69%

N#Cc1ccc(-c2ccc(-c3ccc(CNCCCCCCNc4ccnc5ccccc45)cc3)s2)cc1
inhibition [1]: Dose-dependent effect | inhibition [2]: Dose-dependent effect | IC50 [3]: 3.4 µM | inhibition [4]: 70 to 80% | Activity [5]: 22% | chromatographic logD [6]: 3.08 | Activity [7]: 48%

CC(CCNc1ccnc2ccccc12)NCCC12CC3CC(CC(C3)C1)C2 (stereo unspecified)
inhibition [1]: Dose-dependent effect | Activity [5]: 23% | Activity [7]: 24%

CC(CCN(C)CC12CC3CC(CC(C3)C1)C2)Nc1ccnc2ccccc12 (stereo unspecified)
inhibition [1]: Dose-dependent effect | inhibition [2]: Dose-dependent effect | IC50 [3]: 5.2 µM | inhibition [4]: 51% | Activity [5]: 47% | Activity [7]: 46%

N#Cc1ccc2c(-c3ccc(CNCCCCCCNc4ccnc5ccccc45)cc3)csc2c1
inhibition [4]: 8%

CC(=O)O[C@H]1C[C@H]2[C@@H]([C@H](OC(C)=O)C[C@@H]3C[C@H](N)CC[C@@]32C)[C@@H]2CC[C@H]([C@H](C)CCCNCCCC(=O)Nc3ccnc4cc(Cl)ccc34)[C@@]12C
inhibition [4]: 37%

N#Cc1ccc(-c2ccc(-c3ccc(CNCCCCCCCCNc4ccnc5cc(Cl)ccc45)cc3)s2)cc1
inhibition [4]: 14%

N#Cc1ccc2scc(-c3ccc(CNCCCCCCNc4ccnc5ccccc45)cc3)c2c1
inhibition [1]: Dose-dependent effect | inhibition [2]: Dose-dependent effect | IC50 [3]: 3.3 µM | chromatographic logD [8]: 3.85 | inhibition [4]: 75% | Activity [5]: 36% | Activity [7]: 43%

C#Cc1ccc(-c2ccc(-c3ccc(CNCCCCCCCCNc4ccnc5ccccc45)cc3)s2)cc1
inhibition [4]: 53%

CN(CCCNc1ccnc2ccccc12)CC12CC3CC(CC(C3)C1)C2
inhibition [1]: Dose-dependent effect | inhibition [4]: 30% | Activity [5]: 30% | Activity [7]: 31%

CC(CCNCCC12CC3CC(CC(C3)C1)C2)Nc1ccnc2cc(Cl)ccc12 (stereo unspecified)
inhibition [4]: 64%

N#Cc1ccc2scc(-c3ccc(CNCCCCNc4ccnc5ccccc45)cc3)c2c1
inhibition [1]: Dose-dependent effect | inhibition [2]: Dose-dependent effect | IC50 [3]: 4.6 µM | chromatographic logD [8]: 3.67 | inhibition [4]: 84% | Activity [5]: 21% | Activity [7]: 26%

CC(CCCN(C)Cc1ccc(-c2csc3ccc(F)cc23)cc1)Nc1ccnc2ccccc12 (stereo unspecified)
inhibition [4]: 48%
